Source: ChEMBL document CHEMBL2169774, “Stabilization and structural alteration of the G-quadruplex DNA made from the human telomeric repeat mediated by Tröger's base based novel benzimidazole derivatives” (J Med Chem, 2012)
pIC50: −log10 of the molar value. Activity calls are given as the source filed them. The calls are words filed in the database; no cut-off is given here.

Tests used:
Nucleic Acid [1] = assay: Ratio of Kapp for human d[G3(T2AG3)3] G-quadruplex DNA to Kapp for calf thymus duplex DNA; type: nucleic-acid assay
Summary of the method: (§1)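 UV–vis absorption titration of ligand with preformed Hum21 G4DNA, or with calf thymus duplex DNA. Hypochromicity data were converted to Scatchard plots, and the apparent association constant was obtained by linear fitting.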

Nucleic Acid [2] = assay: Binding affinity to human d[G3(T2AG3)3] G-quadruplex DNA assessed formation of G-quadruplex parallel strands in 100 mM KCl buffer by CD spectroscopy; type: nucleic-acid assay
Summary of the method: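 Hum21 (4 μM strand) was heated at 90 °C for 5 min together with ligand (40 μM), then cooled slowly in 100 mM KCl buffer (10 mM Tris-HCl, 0.1 mM EDTA, pH 7.4). CD spectra were recorded to assign parallel or antiparallel topology.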

Nucleic Acid [3] = assay: Binding affinity to human d[G3(T2AG3)3] G-quadruplex DNA assessed as change in structure in CD spectral profile in LiCl buffer by CD spectroscopy; type: nucleic-acid assay
Summary of the method: (§2)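 Hum21 G4DNA (4 μM strand) was preformed in 10 mM Tris-HCl with 100 mM LiCl and 0.1 mM EDTA, pH 7.4. It was then titrated with ligand and CD spectra were recorded.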

Nucleic Acid [4] = assay: Binding affinity to human d[G3(T2AG3)3] G-quadruplex DNA assessed as change in structure in CD spectral profile in 100 mM KCl buffer by CD spectroscopy; type: nucleic-acid assay
Summary of the method: (§3)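 CD spectral titration of preformed Hum21 G4DNA (4 μM) in 10 mM Tris-HCl, 100 mM KCl, 0.1 mM EDTA, pH 7.4. Ligand was added at 0–160 μM in 20 μM increments. The induced CD band was followed.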

NIH3T3 [5] = assay: Cytotoxicity in mouse NIH/3T3 cells incubated for 6 to 48 hrs by MTT assay; type: cell-based
Summary of the method: (§4)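 HeLa, A549 or NIH3T3 cells (15.0 × 10³/well) were grown 24 h to 70% confluency. Ligand was applied at various concentrations in 0.2% FBS for 6 or 48 h at 37 °C. Medium was then replaced with DMEM/10% FBS and growth continued 42 h. MTT was added for 4 h and formazan dissolved in DMSO. Absorbance read at 595 nm, in triplicate, viability normalized to untreated cells.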

Nucleic Acid [6] = assay: Binding affinity to human d[G3(T2AG3)3] G-quadruplex DNA in LiCl buffer by CD spectroscopy; type: nucleic-acid assay; summary of the method: as §2
Nucleic Acid [7] = assay: Binding affinity to human d[G3(T2AG3)3] G-quadruplex DNA in LiCl+ Na+ buffer by CD spectroscopy; type: nucleic-acid assay
Summary of the method: (§5)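 CD titration of preformed Hum21 G4DNA (4 μM) in 100 mM LiCl, 10 mM sodium cacodylate, 0.1 mM EDTA, pH 7.4. Ligand was added stepwise from 0 to 160 μM in 20 μM steps. Peaks at 250 and 295 nm and the induced CD band were monitored.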

A549 [8] = assay: Cytotoxicity in human A549 cells at 4 uM up to 15 days […]; type: functional
Summary of the method: (§6)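 Long-term proliferation: HeLa, A549 or NIH3T3 cells were seeded at 5.0 × 10⁴/well. They were exposed to 4 μM ligand, or 0.1% DMSO as vehicle, every 5 days. Cells were counted and reseeded at half the population over 15 days, and population versus time was plotted.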

A549 [9] = assay: Cytotoxicity in human A549 cells incubated for 6 to 48 hrs by MTT assay; type: functional, cell-based; summary of the method: as §4
NIH3T3 [10] = assay: Cytotoxicity in mouse NIH/3T3 cells at 4 uM up to 15 days […]; type: cell-based; settings: nih3t3, 360 h; summary of the method: as §6
Nucleic Acid [11] = assay: Binding affinity to human d[G3(T2AG3)3] G-quadruplex DNA in 100 mM KCl buffer by CD spectroscopy; type: nucleic-acid assay; summary of the method: as §3
Nucleic Acid [12] = assay: Binding affinity to human d[G3(T2AG3)3] G-quadruplex DNA assessed as change in melting temperature at 20 uM in KCl buffer; type: nucleic-acid assay
Summary of the method: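 CD melting of preformed Hum21 G4DNA (2 μM) in 10 mM Tris-HCl, 100 mM KCl, 0.1 mM EDTA, read at 292 nm. Ligand added at r = 10. ΔTm is bound minus free Tm, average of two runs.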

Nucleic Acid [13] = assay: Binding affinity to human d[G3(T2AG3)3] G-quadruplex DNA assessed as change in melting temperature at 20 uM in NaCl buffer; type: nucleic-acid assay
Summary of the method: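 CD melting at 295 nm of Hum21 G4DNA (2 μM strand) preformed in 10 mM Tris-HCl, 100 mM NaCl, 0.1 mM EDTA. Ligand at r = 10. ΔTm is complexed minus free Tm, mean of two experiments.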

Nucleic Acid [14] = assay: Binding affinity to human d[G3(T2AG3)3] G-quadruplex DNA assessed as change in structure in CD spectral profile in LiCl+ Na+ buffer by CD spectroscopy; type: nucleic-acid assay; summary of the method: as §5
HeLa [15] = assay: Cytotoxicity in human HeLa cells incubated for 6 to 48 hrs by MTT assay; type: functional, cell-based; summary of the method: as §4
Nucleic Acid [16] = assay: Binding affinity to human d[G3(T2AG3)3] G-quadruplex DNA assessed as change in melting temperature at 20 uM in KCl buffer using compound which is heated to 90 degC for 5 mins followed by slow cooling; type: nucleic-acid assay
Summary of the method: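 Hum21 (2 μM) was folded in KCl buffer (10 mM Tris-HCl, 100 mM KCl, 0.1 mM EDTA) with ligand present at r = 10, by heating to 90 °C for 5 min and cooling slowly. CD melting was read at 266 nm. ΔTm is taken against free G4DNA, mean of two experiments.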

Nucleic Acid [17] = assay: Binding affinity to human d[G3(T2AG3)3] G-quadruplex DNA assessed as change in melting temperature at 10 uM in LiCl-Na buffer; type: nucleic-acid assay
Summary of the method: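 CD melting of Hum21 G4DNA (4 μM strand) preformed by heating at 90 °C for 5 min then slow cooling over 24 h in 100 mM LiCl, 10 mM sodium cacodylate, 0.1 mM EDTA, pH 7.4. Ligand added at [ligand]/[DNA] r = 5. Melting followed at 295 nm. ΔTm is ligand-bound minus free Tm, average of two runs.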

HeLa [18] = assay: Cytotoxicity in human HeLa cells at 4 uM up to 15 days by […]; type: functional; summary of the method: as §6
Nucleic Acid [19] = assay: Binding affinity to human d[G3(T2AG3)3] G-quadruplex DNA by UV-vis titration based assay; type: nucleic-acid assay; summary of the method: as §1
HEK-293T = assay: Cytotoxicity in transformed HEK293T cells incubated for 6 to 48 hrs by MTT assay; type: functional, cell-based; settings: Homo sapiens
Summary of the method: (§7)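 HEK293 and HEK293T cells were seeded at 8.0 × 10³/well and run as in the short-term MTT protocol: treatment in 0.2% FBS, then medium change and 595 nm formazan read-out. Figure data reflect 48 h exposure, six replicates per point.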

[20] = target: Telomerase reverse transcriptase (Homo sapiens, UniProt O14746); assay: Inhibition of telomerase extracted from human A549 cells by TRAP-LIG assay; type: cell-free
Sequence of Telomerase reverse transcriptase (O14746 whole entry): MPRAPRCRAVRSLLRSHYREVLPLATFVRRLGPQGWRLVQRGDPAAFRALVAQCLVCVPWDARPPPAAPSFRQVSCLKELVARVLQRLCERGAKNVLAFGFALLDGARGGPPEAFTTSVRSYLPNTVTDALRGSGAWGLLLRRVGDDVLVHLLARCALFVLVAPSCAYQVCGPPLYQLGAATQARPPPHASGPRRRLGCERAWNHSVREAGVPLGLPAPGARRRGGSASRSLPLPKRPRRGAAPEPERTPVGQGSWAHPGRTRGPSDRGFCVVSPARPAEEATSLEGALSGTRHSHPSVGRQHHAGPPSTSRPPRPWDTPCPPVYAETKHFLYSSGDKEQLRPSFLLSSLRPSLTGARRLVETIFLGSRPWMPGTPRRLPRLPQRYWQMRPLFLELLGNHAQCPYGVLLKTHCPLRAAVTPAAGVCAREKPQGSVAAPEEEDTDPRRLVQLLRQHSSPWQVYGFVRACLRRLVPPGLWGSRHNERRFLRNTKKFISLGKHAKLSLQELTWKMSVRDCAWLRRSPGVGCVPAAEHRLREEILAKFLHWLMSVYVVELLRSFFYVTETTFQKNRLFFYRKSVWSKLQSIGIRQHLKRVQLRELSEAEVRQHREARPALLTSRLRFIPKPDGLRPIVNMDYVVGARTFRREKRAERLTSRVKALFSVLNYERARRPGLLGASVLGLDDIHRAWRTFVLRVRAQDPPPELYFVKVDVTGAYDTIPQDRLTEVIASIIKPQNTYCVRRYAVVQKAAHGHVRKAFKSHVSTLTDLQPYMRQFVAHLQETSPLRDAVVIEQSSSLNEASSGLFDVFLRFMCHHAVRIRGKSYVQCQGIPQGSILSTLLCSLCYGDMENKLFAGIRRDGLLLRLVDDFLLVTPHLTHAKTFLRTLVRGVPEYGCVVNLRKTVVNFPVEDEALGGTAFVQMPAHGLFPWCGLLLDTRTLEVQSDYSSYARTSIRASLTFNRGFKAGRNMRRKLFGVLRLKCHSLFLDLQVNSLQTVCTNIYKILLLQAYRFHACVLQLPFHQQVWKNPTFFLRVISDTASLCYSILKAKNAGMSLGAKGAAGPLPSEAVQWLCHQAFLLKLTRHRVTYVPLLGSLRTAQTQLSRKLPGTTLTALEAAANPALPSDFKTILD
Summary of the method: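 Three-step TRAP-LIG assay with A549 protein extract (500 ng/sample) and TS primer in TRAP buffer (pH 8.3, 68 mM KCl), ligand at 5–60 μM. Elongation ran at 30 °C for 10 min. Ligand was then removed on a spin column. PCR with ACX primer ran 30 cycles. Products were resolved on 10% PAGE and read by phosphorimager. IC50 is the mean of three experiments.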

HEK293 = assay: Cytotoxicity in HEK293 cells incubated for 6 to 48 hrs by MTT assay; type: cell-based; settings: human; summary of the method: as §7
Nucleic Acid [21] = assay: Induction of topology changes in human d[G3(T2AG3)3] G-quadruplex DNA in 100 uM KCl buffer by EMSA method; type: nucleic-acid assay; settings: in the assay text read “100 mM KCl” for “100 uM KCl”
Summary of the method: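 5′-32P-labelled Hum21 G4DNA (5 μM) was used under two conditions. In one, it was preformed in 100 mM KCl and then given ligand (25 μM). In the other, it was folded with ligand (15–60 μM) by heating at 90 °C for 5 min and slow cooling in 100 mM KCl. Samples were run on native polyacrylamide gel with a dT20 mobility marker.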

Ratio (Nucleic Acid [1])	Activity (Nucleic Acid [2])	Activity (Nucleic Acid [3])	Activity (Nucleic Acid [4])	Activity (Nucleic Acid [6])	Activity (Nucleic Acid [7])	Activity (Nucleic Acid [11])	ΔTm (Nucleic Acid [12]) [°C]	ΔTm (Nucleic Acid [13]) [°C]	Activity (Nucleic Acid [14])	ΔTm (Nucleic Acid [16]) [°C]	ΔTm (Nucleic Acid [17]) [°C]	Kapp (Nucleic Acid [19]) [×10⁵ /M]	SMILES	Activity (NIH3T3 [5])	Activity (A549 [8])	Activity (A549 [9])	Activity (NIH3T3 [10])	Activity (HeLa [15])	Activity (HeLa [18])	Activity (HEK-293T)	also measured
100	Active	inactive	inactive	Active	Active	Active	10	11	inactive	17	9.5	4.2	OCCN1CCN(c2ccc3nc(-c4ccc5c(c4)CN4CN5Cc5cc(-c6nc7ccc(N8CCN(CCO)CC8)cc7[nH]6)ccc54)[nH]c3c2)CC1	Toxic	Active	Active	Toxic	Active	Active	Active	Activity (A549 [8]; record 2): 100%; pIC50 [20]: 4.84; Activity (HEK293): Toxic; Activity (Nucleic Acid [21]): Active
100	Active	inactive	inactive	Active	Active	Active	8	9	inactive	15	9.3	1.4	CN1CCN(c2ccc3nc(-c4ccc5c(c4)CN4CN5Cc5cc(-c6nc7ccc(N8CCN(C)CC8)cc7[nH]6)ccc54)[nH]c3c2)CC1	Toxic	100%	Active	Toxic	Active	100%	Active	pIC50 [20]: 4.46; Activity (HEK293): Toxic; Activity (Nucleic Acid [21]): inactive
